We go through 20 compounds from ChEMBL document CHEMBL1255207, “Pyrazolobenzodiazepines: part I. Synthesis and SAR of a potent class of kinase inhibitors” (Bioorg Med Chem Lett, 2010).

Data set [1] deals with Cyclin-dependent kinase 2/cyclin E (Homo sapiens, UniProt P24941). Description: Inhibition of CDK2-cyclin E. It is filed as protein-complex assay. The procedure, abridged: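 CDK2 was paired with cyclin E1. IC50 came from at least two replicates at each concentration.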
Data set [2] concerns SW480. Description: Cytotoxicity against human SW480 cells by MTT assay. It is filed as functional, cell-based. In short, it runs like this: (§1)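 Antiproliferative IC50 was measured in human tumor lines: H460a (lung), HCT116, RKO and SW480 (colon), and MDA-MB435 (breast). Values are the mean of duplicate wells.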
A short description of data set [3]: Inhibition of FGFR.
Data set [4] addresses Epidermal growth factor receptor (Homo sapiens, UniProt P00533). Description: Inhibition of EGFR.
Data set [5] deals with Proto-oncogene tyrosine-protein kinase Src (Homo sapiens, UniProt P12931). Put plainly: Inhibition of Src.
Sequence of Proto-oncogene tyrosine-protein kinase Src (P12931 2-536 limits assumed): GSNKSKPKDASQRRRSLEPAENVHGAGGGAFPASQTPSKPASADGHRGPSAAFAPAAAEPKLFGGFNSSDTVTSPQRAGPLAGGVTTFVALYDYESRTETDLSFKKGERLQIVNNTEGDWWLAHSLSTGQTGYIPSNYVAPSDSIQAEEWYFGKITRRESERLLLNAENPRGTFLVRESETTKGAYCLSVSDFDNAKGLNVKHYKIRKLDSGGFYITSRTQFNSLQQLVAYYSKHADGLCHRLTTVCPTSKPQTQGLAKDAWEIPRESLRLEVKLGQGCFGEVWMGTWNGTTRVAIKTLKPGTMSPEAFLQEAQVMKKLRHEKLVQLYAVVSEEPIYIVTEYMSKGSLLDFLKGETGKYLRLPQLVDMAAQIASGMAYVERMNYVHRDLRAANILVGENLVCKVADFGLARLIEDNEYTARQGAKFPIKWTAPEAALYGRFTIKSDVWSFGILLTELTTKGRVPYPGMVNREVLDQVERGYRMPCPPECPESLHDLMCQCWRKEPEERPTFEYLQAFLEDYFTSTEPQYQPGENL
Data set [6] has as its target Vascular endothelial growth factor receptor 2 (Homo sapiens, UniProt P35968). Put plainly: Inhibition of KDR.
The target in data set [7] is CDK4-cyclin D1 (Homo sapiens). Description: Inhibition of CDK4/Cyclin D1.
A further data set deals with Focal adhesion kinase 1 (Homo sapiens, UniProt Q05397). Description: Inhibition of FAK.
Sequence of Focal adhesion kinase 1 (Q05397 whole entry): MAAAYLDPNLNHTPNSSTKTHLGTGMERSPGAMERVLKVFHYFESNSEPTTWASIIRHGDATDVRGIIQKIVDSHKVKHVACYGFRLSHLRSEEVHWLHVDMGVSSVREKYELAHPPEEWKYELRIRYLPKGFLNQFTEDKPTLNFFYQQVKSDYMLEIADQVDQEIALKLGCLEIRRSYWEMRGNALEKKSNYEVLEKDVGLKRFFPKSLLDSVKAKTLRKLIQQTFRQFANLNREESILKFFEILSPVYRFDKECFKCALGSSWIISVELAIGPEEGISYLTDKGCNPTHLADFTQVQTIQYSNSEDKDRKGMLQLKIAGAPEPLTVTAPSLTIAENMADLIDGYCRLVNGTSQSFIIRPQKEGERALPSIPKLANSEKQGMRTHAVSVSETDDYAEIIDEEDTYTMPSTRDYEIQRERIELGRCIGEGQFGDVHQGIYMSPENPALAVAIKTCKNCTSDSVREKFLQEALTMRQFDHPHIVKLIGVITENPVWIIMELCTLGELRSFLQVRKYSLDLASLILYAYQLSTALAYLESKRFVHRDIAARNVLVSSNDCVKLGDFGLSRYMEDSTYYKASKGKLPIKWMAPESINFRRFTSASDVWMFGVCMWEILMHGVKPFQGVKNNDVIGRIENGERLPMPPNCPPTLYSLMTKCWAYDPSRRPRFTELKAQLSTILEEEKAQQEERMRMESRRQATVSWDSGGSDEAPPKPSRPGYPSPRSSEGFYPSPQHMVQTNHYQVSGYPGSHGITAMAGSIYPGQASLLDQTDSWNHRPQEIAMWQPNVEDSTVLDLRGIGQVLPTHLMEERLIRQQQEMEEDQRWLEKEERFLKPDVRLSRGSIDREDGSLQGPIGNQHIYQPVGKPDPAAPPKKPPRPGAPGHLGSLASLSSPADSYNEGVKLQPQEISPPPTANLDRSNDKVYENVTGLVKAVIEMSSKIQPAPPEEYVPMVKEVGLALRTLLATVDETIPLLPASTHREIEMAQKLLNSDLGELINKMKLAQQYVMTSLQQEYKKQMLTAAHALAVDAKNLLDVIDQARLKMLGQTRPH
Data set [8] concerns the target CDK1-cyclin A1 (Homo sapiens). Put plainly: Inhibition of CDK1-cyclin A1.
Data set [9] can be described thus: Inhibition of PDGFR.
In data set [10] the test system is Mus musculus. Put plainly: Toxicity in human SW480 cells xenografted mouse assessed as mortality at 0.78 to 3.125 mg/kg, po bid for 20 days. It is filed as organism-based. The conditions noted are these: in vivo, 480 h. Also noted: dose 0.78-3.125 mg/kg, route oral. In short, it runs like this: (§2)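 SW480 tumour-bearing nude mice were dosed by oral gavage (0.2 ml/animal) at 3.125, 1.56 or 0.78 mg/kg b.i.d. for 20 days, against a vehicle b.i.d. group. Animals were watched for drug-related toxicity, with body weight and tumour growth followed over days after tumour cell implant.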

The next data set deals with HCT-116. Put plainly: Cytotoxicity against human HCT116 cells by MTT assay. It counts as functional, cell-based. The procedure, abridged:
as §1

For a further data set, the system named is A549. Description: Antitumor activity against human A549 cells xenografted in mouse assessed as inhibition of tumor growth administered as po bid for 20 days. It is filed as functional, organism-based.
Data set [11] relates to Mus musculus. Put plainly: Toxicity in human SW480 cells xenografted mouse assessed as body weight gain at 0.78 to 3.125 mg/kg, po bid for 20 days. Also noted: dose 0.78-3.125 mg/kg, route oral. The following applies: in vivo, 480 h. It counts as organism-based. The procedure, abridged: (§3)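 SW480 tumor-bearing nude mice dosed per os by gavage (0.2 ml/animal) twice daily for 20 days at 3.125, 1.56 and 0.78 mg/kg, with vehicle b.i.d. control. Tumor growth was followed over days post-implant and expressed as %T/C and % inhibition, with p values. Body weight change was tracked over the study.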

Data set [12] deals with NCI-H460. Put plainly: Antitumor activity against human H460 cells xenografted in mouse assessed as inhibition of tumor growth administered as po bid for 20 days. It is filed as functional, organism-based.
For another data set, the system named is MDA-MB-435. Description: Cytotoxicity against human MDA-MB-435 cells by MTT assay. It is filed as functional, cell-based. The procedure, abridged: as §1
Another data set concerns RKO. Description: Cytotoxicity against human RKO cells by MTT assay. It is filed as functional, cell-based. In short, it runs like this:
as §1

The subject of another data set is LOX. Put plainly: Antitumor activity against human LOX cells xenografted in mouse assessed as inhibition of tumor growth administered as po bid for 20 days. It is filed as functional, organism-based.
Data set [13] relates to NCI-H460. Put plainly: Cytotoxicity against human H460a cells by MTT assay. It is filed as functional, cell-based. In short, it runs like this:
as §1

Data set [14] has as its system Mus musculus. Put plainly: Toxicity in human SW480 cells xenografted mouse assessed as overt signs at 0.78 to 3.125 mg/kg, po bid for 20 days. It is filed as organism-based. Also noted: dose 0.78-3.125 mg/kg, route oral. The conditions noted are these: in vivo, 480 h. In short, it runs like this:
as §2

Data set [15] concerns SW480. Description: Antitumor activity against human SW480 cells xenografted in mouse assessed as inhibition of tumor growth at 3.125 mg/kg, po bid for 20 days. It is filed as functional. The conditions noted are these: SW480, 480 h. In short, it runs like this:
as §3

Data set [16] has as its system SW480. Put plainly: Antitumor activity against human SW480 cells xenografted in mouse assessed as inhibition of tumor growth at 1.56 mg/kg, po bid for 20 days. It is filed as functional. The following applies: SW480, 480 h. In short, it runs like this: as §3
For another data set, the system named is LoVo. Put plainly: Antitumor activity against human LoVo cells xenografted in mouse assessed as inhibition of tumor growth administered as po bid for 20 days. It is filed as functional, organism-based.
The target of data set [17] is CDK4-cyclin D1 (Homo sapiens). Put plainly: Inhibition of CDK4-cyclin D1.
Data set [18] relates to CDK1-cyclin B (Homo sapiens). Put plainly: Inhibition of CDK1-cyclin B.

The structures appear in SMILES notation. Active and inactive are the calls of the source. The calls are words filed in the database; no cut-off is given here.

Sequence of Epidermal growth factor receptor (P00533 whole entry): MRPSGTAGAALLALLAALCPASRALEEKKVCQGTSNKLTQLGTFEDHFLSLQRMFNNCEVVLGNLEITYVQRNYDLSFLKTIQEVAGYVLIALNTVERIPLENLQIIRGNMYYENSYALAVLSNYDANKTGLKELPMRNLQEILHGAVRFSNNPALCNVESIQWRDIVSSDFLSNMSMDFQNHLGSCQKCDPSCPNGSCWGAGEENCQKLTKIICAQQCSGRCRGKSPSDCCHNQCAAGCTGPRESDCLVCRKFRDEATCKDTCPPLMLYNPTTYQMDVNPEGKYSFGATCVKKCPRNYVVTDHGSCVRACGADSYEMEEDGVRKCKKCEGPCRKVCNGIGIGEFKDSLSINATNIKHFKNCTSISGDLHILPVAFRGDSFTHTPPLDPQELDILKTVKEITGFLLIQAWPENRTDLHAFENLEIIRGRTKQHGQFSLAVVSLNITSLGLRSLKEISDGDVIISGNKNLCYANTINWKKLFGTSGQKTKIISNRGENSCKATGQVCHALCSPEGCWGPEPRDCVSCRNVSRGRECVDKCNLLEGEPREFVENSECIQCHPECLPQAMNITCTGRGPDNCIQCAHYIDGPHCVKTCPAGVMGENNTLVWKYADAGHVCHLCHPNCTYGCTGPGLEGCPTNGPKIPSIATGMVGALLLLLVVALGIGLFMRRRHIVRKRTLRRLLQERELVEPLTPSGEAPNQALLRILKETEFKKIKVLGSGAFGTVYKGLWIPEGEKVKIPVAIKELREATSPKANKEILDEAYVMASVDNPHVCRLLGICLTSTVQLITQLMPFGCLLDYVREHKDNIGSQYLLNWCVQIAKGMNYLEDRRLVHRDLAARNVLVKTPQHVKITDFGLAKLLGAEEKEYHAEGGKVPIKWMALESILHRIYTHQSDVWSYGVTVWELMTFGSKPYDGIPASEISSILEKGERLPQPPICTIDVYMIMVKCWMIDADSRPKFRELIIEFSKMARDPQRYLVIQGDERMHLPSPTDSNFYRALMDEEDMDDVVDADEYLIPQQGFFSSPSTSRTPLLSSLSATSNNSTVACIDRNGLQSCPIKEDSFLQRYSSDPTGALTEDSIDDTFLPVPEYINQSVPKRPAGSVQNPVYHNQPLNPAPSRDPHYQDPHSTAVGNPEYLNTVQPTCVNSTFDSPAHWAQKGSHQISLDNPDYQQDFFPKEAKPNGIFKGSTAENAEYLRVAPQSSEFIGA
Sequence of Vascular endothelial growth factor receptor 2 (P35968 whole entry): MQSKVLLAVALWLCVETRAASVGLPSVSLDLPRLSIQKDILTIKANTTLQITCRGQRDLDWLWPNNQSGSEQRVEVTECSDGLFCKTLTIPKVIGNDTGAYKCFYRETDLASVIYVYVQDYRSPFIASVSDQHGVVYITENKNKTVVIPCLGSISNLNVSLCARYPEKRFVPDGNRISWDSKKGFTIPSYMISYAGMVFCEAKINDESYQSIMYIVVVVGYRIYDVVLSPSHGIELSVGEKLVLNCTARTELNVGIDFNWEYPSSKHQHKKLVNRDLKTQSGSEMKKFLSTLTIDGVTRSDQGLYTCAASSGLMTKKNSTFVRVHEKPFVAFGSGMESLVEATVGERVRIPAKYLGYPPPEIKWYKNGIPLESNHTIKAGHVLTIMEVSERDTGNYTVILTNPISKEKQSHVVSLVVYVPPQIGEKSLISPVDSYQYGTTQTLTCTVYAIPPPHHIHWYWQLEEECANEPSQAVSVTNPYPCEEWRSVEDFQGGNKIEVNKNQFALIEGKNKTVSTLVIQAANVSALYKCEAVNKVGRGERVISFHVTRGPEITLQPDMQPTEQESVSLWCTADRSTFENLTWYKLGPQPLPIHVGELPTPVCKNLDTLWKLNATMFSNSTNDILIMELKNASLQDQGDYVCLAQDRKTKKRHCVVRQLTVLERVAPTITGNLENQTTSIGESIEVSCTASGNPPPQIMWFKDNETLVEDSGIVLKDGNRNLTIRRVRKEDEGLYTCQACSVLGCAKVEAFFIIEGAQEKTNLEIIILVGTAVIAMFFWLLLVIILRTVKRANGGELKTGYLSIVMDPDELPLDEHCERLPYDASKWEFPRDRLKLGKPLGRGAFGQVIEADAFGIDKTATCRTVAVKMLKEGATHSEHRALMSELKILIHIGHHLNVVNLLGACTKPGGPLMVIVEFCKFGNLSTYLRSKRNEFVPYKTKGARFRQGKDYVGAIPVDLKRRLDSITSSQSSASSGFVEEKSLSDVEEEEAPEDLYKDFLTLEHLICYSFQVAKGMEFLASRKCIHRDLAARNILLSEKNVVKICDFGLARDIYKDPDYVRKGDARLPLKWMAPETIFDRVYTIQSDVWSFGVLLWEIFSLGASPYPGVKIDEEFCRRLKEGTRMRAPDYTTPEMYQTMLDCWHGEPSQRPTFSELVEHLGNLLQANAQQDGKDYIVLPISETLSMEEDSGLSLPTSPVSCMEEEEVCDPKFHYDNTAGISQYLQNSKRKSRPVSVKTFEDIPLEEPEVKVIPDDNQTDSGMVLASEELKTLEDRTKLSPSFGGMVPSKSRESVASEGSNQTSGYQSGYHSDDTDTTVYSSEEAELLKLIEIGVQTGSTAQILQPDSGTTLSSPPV

`Cc1[nH]nc2c1N=C(c1ccccc1F)c1cc(F)ccc1N2`: the half-inhibitory concentration (IC50) in data set [1] was 40 nM; in the data set with SW480 [2], 700 nM.

On to `O=[N+]([O-])c1ccc2c(c1)C(c1ccccc1Cl)=Nc1c(n[nH]c1-c1ccncc1)N2`, for which the figures for the half-maximal inhibitory concentration (IC50) (in data set [1]; with SW480 [2]) were 50 nM and 12000 nM, respectively.

With `N#Cc1ccc2c(c1)C(c1ccccc1F)=Nc1c[nH]nc1N2`, the IC50 worked out at 67 nM in [3]; 10900 nM in data set [4]; 5400 nM in [5]; 39 nM in data set [6]; 16 nM in data set [1]; 520 nM in data set [7]. Besides, the IC50 against Focal adhesion kinase 1 stood at 1200 nM; in the data set on SW480 [2] it was 110 nM; in [8] it was 139 nM; in data set [9] it was 51 nM.

In the case of `Cc1[nH]nc2c1N=C(c1ccccc1F)c1ccccc1N2`, the 50% inhibitory concentration (IC50) in data set [1] is 64 nM; in the data set with SW480 [2], 400 nM.

For the compound `Cc1[nH]nc2c1N=C(c1ccccc1Cl)c1ccccc1N2`, the half-inhibitory concentration (IC50) in [1] came out at 105 nM; with SW480 [2], 3800 nM.

As to `O=[N+]([O-])c1ccc2c(c1)C(c1ccccc1Cl)=Nc1c(n[nH]c1CO)N2`, the half-inhibitory concentration (IC50) in [1] was determined as 238 nM; with SW480 [2], 240 nM.

Regarding `O=[N+]([O-])c1ccc2c(c1)C(c1ccccc1Cl)=Nc1c(n[nH]c1-c1cccnc1)N2`, the IC50 in data set [1] was determined as 300 nM; in the data set on SW480 [2] it was 26000 nM.

`Nc1ccc2c(c1)C(c1ccccc1Cl)=Nc1c[nH]nc1N2`: the Activity entry is listed as “Non-toxic” in the data set with Mus musculus [10], 9% in the data set on Mus musculus [11] and “Non-toxic” in the data set with Mus musculus [14]. Besides, the half-inhibitory concentration (IC50) in data set [3] turned out to be 50 nM; in the data set on HCT-116, 1020 nM; in [4], 989 nM; in data set [5], 1840 nM; in the data set with MDA-MB-435, 950 nM; in the data set on RKO, 310 nM. The IC50 with NCI-H460 [13] is 1070 nM; in data set [6], 34 nM; in data set [1], 88 nM; at Focal adhesion kinase 1 it was 150 nM; with SW480 [2] it was 500 nM; in data set [9], 15 nM. Moreover, the inhibition result in the data set with A549, in the data set on NCI-H460 [12], in the data set on LOX and with LoVo was “Active” throughout. Moreover, in the data set with SW480 [15], the inhibition in vivo at 3.125 mg/kg was 93%. Moreover, the inhibition in vivo at 1.56 mg/kg with SW480 [16] was 70%.

`NC(=O)c1[nH]nc2c1N=C(c1ccccc1Cl)c1cc([N+](=O)[O-])ccc1N2`: half-maximal inhibition in data set [1] (IC50) was put at 258 nM.

As to `Cc1[nH]nc2c1N=C(c1ccccc1)c1cc(F)ccc1N2`, the 50% inhibitory concentration (IC50) in data set [1] came to 93 nM; in the data set with SW480 [2], 2200 nM.

Turning to `O=[N+]([O-])c1ccc2c(c1)C(c1ccccc1Cl)=Nc1c(n[nH]c1-c1ccccc1)N2`, the half-inhibitory concentration (IC50) worked out at 210 nM in data set [1] and 18000 nM in the data set on SW480 [2].

For `CC(C)c1[nH]nc2c1N=C(c1ccccc1Cl)c1cc([N+](=O)[O-])ccc1N2`, the IC50 amounted to 10 nM in data set [1] and 640 nM in the data set with SW480 [2].

Consider `Cc1[nH]nc2c1N=C(c1ccccc1)c1ccccc1N2`, for which the half-maximal inhibitory concentration (IC50) in data set [1] is 115 nM; in the data set on SW480 [2] it was 1500 nM.

Take `O=[N+]([O-])c1ccc2c(c1)C(c1ccccc1Cl)=Nc1c(n[nH]c1CCc1ccccc1)N2`: the 50% inhibitory concentration (IC50) was determined as 5000 nM in data set [1] and 15000 nM in the data set with SW480 [2].

For the compound `O=[N+]([O-])c1ccc2c(c1)C(c1ccccc1Cl)=Nc1c(n[nH]c1-c1ccc[nH]1)N2`, the IC50 in data set [1] amounted to 20 nM; in the data set on SW480 [2], 5300 nM.

With `CC(=O)Nc1ccc2c(c1)C(c1ccccc1Cl)=Nc1c[nH]nc1N2`, the IC50 was determined as 45 nM in data set [3]; 460 nM in the data set with HCT-116; 726 nM in data set [4]; 930 nM in data set [5]; 794 nM in the data set with MDA-MB-435; 793 nM in the data set on RKO. Besides, the IC50 in the data set on NCI-H460 [13] came out at 550 nM; in data set [6], 33 nM; in [1], 38 nM; against Focal adhesion kinase 1 it was 180 nM; with SW480 [2] it was 700 nM; in data set [9] it was 23 nM.

Consider `O=[N+]([O-])c1ccc2c(c1)C(c1ccccc1Cl)=Nc1c[nH]nc1N2`, for which the IC50 came to 10 µM in [17], 0.5 µM in data set [18], 70 nM in [1] and 6000 nM with SW480 [2].

As for `Nc1n[nH]c2nc(-c3cccs3)cc(C(F)(F)F)c12`, the IC50 in data set [17] is over 30 µM; in data set [18] it was 10 µM; in data set [1], 2000 nM; in the data set on SW480 [2] it was 6000 nM.

The compound `O=[N+]([O-])c1ccc2c(c1)C(c1ccccc1Cl)=Nc1c(n[nH]c1C(F)(F)F)N2` displayed an IC50 in data set [1] of 232 nM.

`Cc1[nH]nc2c1N=C(c1ccccc1Cl)c1cc([N+](=O)[O-])ccc1N2`: the IC50 in [3] is 100 nM; in data set [4] it was over 10000 nM; in [5], over 60000 nM; in [6], 72 nM; in [1], 35 nM; on Focal adhesion kinase 1 it was 6900 nM. The half-maximal inhibitory concentration (IC50) in the data set on SW480 [2] was determined as 160 nM; in data set [9], 83 nM.
